The values below come from publication PMC6754270 (Cell chemical biology, 2019).

In one assay the test system is human VCP/p97 T688A. Conditions: sensor-II variability hot-spot mutation; ref Anderson et al., 2015; cited from earlier work.
Assay [1] addresses T1, spastin-WT (Drosophila melanogaster spastin, aa 209–758) (Drosophila melanogaster, UniProt Q8I0P1).
T1 sequence (Q8I0P1 209-758): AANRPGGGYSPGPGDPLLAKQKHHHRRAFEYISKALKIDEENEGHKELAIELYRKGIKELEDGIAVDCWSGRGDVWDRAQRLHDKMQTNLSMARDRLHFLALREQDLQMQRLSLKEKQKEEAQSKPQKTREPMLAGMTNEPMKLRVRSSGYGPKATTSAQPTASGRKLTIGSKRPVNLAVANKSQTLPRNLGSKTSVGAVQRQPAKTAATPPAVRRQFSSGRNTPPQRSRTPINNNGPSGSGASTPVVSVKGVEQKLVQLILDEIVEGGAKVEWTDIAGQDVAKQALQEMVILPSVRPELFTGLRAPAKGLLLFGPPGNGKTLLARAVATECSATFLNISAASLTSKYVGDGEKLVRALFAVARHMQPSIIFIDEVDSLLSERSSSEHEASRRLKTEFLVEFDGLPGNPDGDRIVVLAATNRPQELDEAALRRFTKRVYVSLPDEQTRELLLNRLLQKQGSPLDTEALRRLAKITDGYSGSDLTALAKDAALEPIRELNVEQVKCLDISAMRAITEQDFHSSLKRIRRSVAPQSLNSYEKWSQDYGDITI
The assay is described as follows: Steady-state ATPase activity, NADH-coupled assay, spastin-WT. The class given is biochemical.

Assay [2] has as its target T2, fidgetin-like 1 (Hs-FIGL1) (Homo sapiens, UniProt Q6PIW4).
T2 sequence (Q6PIW4 1-674): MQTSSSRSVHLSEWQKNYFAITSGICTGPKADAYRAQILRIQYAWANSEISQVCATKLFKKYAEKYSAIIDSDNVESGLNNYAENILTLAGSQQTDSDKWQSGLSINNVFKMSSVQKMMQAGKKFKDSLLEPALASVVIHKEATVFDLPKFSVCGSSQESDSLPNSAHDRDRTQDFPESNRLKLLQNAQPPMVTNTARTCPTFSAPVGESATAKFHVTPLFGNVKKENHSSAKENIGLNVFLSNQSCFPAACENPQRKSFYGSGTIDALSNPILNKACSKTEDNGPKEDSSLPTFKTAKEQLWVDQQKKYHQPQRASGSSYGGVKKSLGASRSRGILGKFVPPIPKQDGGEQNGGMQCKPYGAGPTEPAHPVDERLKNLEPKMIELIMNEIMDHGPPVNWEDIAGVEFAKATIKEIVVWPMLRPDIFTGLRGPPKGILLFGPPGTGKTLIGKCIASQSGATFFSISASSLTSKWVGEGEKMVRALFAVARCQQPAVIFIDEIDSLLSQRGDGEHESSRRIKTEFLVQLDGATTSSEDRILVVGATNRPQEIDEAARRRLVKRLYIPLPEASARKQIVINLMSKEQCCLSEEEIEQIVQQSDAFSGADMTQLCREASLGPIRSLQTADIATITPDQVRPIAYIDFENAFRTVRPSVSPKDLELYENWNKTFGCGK
Conditions: ref Cupido et al., 2019; cited from earlier work.

In assay [3] the target is spastin-AAA-T692A (aa 445–758) (Drosophila melanogaster, UniProt Q8I0P1, T692A). The assay is described as follows: Differential scanning fluorimetry, spastin-AAA-T692A. Particulars: 100 µM compound, vs DMSO, n=2. The assay is classed as binding. Background: DSF heats the sample and reads unfolding from a dye or from intrinsic fluorescence.
spastin-AAA-T692A (aa 445–758), sequence (Q8I0P1 445-758 T692A): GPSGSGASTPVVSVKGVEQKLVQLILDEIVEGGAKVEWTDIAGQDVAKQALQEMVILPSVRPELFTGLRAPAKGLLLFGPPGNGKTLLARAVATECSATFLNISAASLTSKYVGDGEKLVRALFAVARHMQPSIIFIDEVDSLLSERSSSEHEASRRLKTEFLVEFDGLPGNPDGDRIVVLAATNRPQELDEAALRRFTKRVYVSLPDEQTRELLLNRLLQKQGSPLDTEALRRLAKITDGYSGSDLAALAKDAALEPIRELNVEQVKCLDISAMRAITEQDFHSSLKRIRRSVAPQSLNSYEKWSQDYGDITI
Assay [4] concerns the target spastin-AAA-N527C (aa 445–758) (Drosophila melanogaster, UniProt Q8I0P1, N527C). The assay is described as follows: Differential scanning fluorimetry, spastin-AAA-N527C. Particulars: 100 µM compound, vs DMSO, n=2. The class given is binding.
In assay [5] the target is spastin-AAA-Q488V (aa 445–758) (Drosophila melanogaster, UniProt Q8I0P1, Q488V). The assay is described as follows: Differential scanning fluorimetry, spastin-AAA-Q488V. The class given is binding. Conditions: 100 µM compound, vs DMSO, n=2.
spastin-AAA-Q488V (aa 445–758), sequence (Q8I0P1 445-758 Q488V): as the sequence (Q8I0P1 445-758 T692A) above, with Q44V, A248T counted along it
The target in assay [6] is T1, spastin-WT (Drosophila melanogaster spastin, aa 209–758). Particulars: ref Cupido et al., 2019; cited from earlier work.
Assay [7] addresses T3, katanin (Xl-katanin) (Xenopus laevis, UniProt Q9PUL2). Conditions: ref Cupido et al., 2019; cited from earlier work.
Assay [8] addresses spastin-T692A (aa 209–758) (Drosophila melanogaster, UniProt Q8I0P1, T692A). The assay can be described thus: Steady-state ATPase activity, NADH-coupled assay, spastin-T692A. The assay is classed as biochemical. Particulars: for Change in inhibitor potency, T692A (sensor-II) vs wild-type: ATPase assay, compound 1: increase in potency.
For assay [9], the target named is T4, spastin-AAA-WT (aa 445–758) (Drosophila melanogaster, UniProt Q8I0P1).
T4 sequence (Q8I0P1 445-758): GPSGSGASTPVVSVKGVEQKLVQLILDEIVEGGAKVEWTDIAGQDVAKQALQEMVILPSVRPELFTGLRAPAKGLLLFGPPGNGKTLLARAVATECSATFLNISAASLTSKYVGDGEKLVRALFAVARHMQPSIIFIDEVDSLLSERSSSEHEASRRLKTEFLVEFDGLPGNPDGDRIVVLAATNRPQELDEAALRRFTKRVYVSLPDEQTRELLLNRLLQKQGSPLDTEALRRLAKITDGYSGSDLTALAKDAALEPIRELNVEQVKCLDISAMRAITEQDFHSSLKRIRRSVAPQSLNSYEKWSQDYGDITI
The assay is described as follows: Differential scanning fluorimetry, spastin-AAA-WT. The class given is binding. Conditions: 100 µM compound, vs DMSO, n=2. In a few lines:
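Drosophila spastin AAA domain (aa 445–758), expressed as a GST fusion in E. coli Rosetta, protease-cleaved and purified by anion exchange and gel filtration. Tm taken as minimum of first-derivative melt curve; n=2, range shown.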

Assay [10] has as its target spastin-N527C (aa 209–758) (Drosophila melanogaster, UniProt Q8I0P1, N527C). The assay is described as follows: Steady-state ATPase activity, NADH-coupled assay, spastin-N527C. The class given is biochemical. Particulars: for Change in inhibitor potency, N527C (P-loop) vs wild-type: ATPase assay, compound 4: reduction in potency.
Assay [11] deals with spastin-Q488V (aa 209–758) (Drosophila melanogaster, UniProt Q8I0P1, Q488V). The assay is described as follows: Steady-state ATPase activity, NADH-coupled assay, spastin-Q488V. The assay is classed as biochemical. Conditions: for Change in inhibitor potency, Q488V (N-loop) vs wild-type: ATPase assay, compound 4: reduction in potency.
spastin-Q488V (aa 209–758), sequence (Q8I0P1 209-758 Q488V): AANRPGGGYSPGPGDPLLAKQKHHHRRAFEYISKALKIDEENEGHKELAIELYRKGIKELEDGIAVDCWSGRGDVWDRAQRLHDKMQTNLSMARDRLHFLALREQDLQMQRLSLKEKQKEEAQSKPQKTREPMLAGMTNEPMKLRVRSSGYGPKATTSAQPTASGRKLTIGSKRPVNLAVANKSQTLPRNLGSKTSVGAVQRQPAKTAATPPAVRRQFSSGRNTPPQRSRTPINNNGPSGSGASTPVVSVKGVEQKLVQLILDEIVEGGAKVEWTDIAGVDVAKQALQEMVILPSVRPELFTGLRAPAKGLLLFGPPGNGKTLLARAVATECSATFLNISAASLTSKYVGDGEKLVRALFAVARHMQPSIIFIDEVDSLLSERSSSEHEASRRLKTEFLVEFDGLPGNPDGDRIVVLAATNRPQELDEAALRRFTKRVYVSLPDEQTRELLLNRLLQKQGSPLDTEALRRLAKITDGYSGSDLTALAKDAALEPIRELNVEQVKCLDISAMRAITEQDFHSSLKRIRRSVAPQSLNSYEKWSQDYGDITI
In another assay the target is T5, VPS4B (Hs-VPS4B) (Homo sapiens, UniProt O75351).
T5 sequence (O75351 1-444): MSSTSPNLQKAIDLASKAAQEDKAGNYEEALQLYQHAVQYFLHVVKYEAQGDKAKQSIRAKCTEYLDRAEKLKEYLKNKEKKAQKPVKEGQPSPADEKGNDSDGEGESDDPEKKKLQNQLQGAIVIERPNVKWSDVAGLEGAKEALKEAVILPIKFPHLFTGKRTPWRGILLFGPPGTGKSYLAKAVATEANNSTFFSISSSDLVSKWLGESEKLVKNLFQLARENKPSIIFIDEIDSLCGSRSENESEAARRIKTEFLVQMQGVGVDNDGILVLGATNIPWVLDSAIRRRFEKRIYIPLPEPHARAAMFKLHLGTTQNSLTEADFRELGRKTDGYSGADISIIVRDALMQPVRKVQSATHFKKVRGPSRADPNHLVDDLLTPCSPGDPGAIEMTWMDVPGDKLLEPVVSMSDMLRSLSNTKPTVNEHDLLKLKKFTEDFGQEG
The assay is described as follows: Steady-state ATPase activity of VPS4B. The class given is biochemical, H. sapiens. Particulars: 2 µM compound, 0.5 mM MgATP, n=2.

Assay [12] concerns the target T2, fidgetin-like 1 (Hs-FIGL1). The assay can be described thus: Steady-state ATPase activity of fidgetin-like 1. The class given is biochemical, H. sapiens. Particulars: 2 µM compound, 0.5 mM MgATP, n=2.
In assay [13] the target is T3, katanin (Xl-katanin). The assay is described as follows: Steady-state ATPase activity of katanin. The assay is classed as biochemical, X. laevis. Conditions: 2 µM compound, 0.5 mM MgATP, n=2.

“And” between values parts separate entries of the source, which are not always exact repeats. Equal values may be shown once. Read-outs that look alike come from different tables or passages of the source.

Broadly, the IC50 is the concentration needed to halve the response being measured. A low value points to inhibition by little substance.

spastin-N527C (aa 209–758), sequence (Q8I0P1 209-758 N527C): as the sequence (Q8I0P1 209-758 Q488V) above, with V280Q, N319C counted along it
spastin-T692A (aa 209–758), sequence (Q8I0P1 209-758 T692A): as the sequence (Q8I0P1 209-758 Q488V) above, with V280Q, T484A counted along it
spastin-AAA-N527C (aa 445–758), sequence (Q8I0P1 445-758 N527C): as the sequence (Q8I0P1 445-758 T692A) above, with N83C, A248T counted along it
T3 sequence (Q9PUL2 whole entry, the tested form may be a part): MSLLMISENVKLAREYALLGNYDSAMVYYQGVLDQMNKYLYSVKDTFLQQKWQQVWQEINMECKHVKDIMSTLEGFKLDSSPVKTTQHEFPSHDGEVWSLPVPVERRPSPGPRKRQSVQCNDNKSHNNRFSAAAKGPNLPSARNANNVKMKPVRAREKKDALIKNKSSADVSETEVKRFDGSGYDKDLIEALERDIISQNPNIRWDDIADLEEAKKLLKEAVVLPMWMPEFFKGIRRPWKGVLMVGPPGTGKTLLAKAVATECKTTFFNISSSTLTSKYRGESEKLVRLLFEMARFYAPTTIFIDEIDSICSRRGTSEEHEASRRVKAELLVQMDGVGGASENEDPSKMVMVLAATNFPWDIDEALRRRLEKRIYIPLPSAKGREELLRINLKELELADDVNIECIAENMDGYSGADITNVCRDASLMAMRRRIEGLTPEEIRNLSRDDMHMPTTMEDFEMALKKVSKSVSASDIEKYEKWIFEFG

Turning to `Cc1cc2c(C(N)=O)cccc2n1-c1nc2c(c(NCc3ccccc3)n1)COCC2` [CB-5083], in the assay on human VCP/p97 T688A, the “Change in compound potency, T688A vs wild-type VCP/p97” value was greater than 60 fold.

For `Nc1nc(Nc2ccc(S(N)(=O)=O)cc2)nn1C(=O)c1c(F)cccc1F` [compound 1, 4-((5-amino-1-(2,6-difluorobenzoyl)-1H-1,2,4-triazol-3-yl)amino)benzenesulfonamide], the IC50 in assay [1] (IC50, inhibition of steady-state ATPase activity of spastin-WT, 0.5 mM MgATP, average ± s.d., n=3) was 5700 nM and 5800 nM. Besides, in assay [1] (range of ATP concentrations, apparent K1/2 for ATP increased, kcat not altered), the Mechanism of inhibition entry was “ATP competitive mechanism of inhibition”. Moreover, in assay [2], the “Effect on ATPase activity of fidgetin-like 1” value is listed as “blocks the ATPase activity”. The “Observed ∆Tm, spastin-AAA-T692A” value in assay [3] was ~ 6.2 °C. The “Observed ∆Tm, spastin-AAA-N527C” value in assay [4] was ~ 4.3 °C. For the same compound, in assay [5], the “Observed ∆Tm, spastin-AAA-Q488V” value is ~ 4.5 °C. Besides, in [6], the “Effect on ATPase activity of spastin” value is “blocks the ATPase activity”. For the same compound, the “Effect on ATPase activity of katanin” value at katanin (Xl-katanin) [7] is given as “blocks the ATPase activity”. Moreover, in [8], the midpoint of inhibition, the IC50, lay at 900 ± 100 nM and the “Change in inhibitor potency, T692A (sensor-II) vs wild-type” value was ~ 7 fold. Further, the “Observed ∆Tm, spastin-AAA-WT” value in [9] was ~ 4.5 °C. For the same compound, in assay [10], 6000 ± 1000 nM corresponded to half-maximal inhibition (IC50) and the “Change in inhibitor potency, N527C (P-loop) vs wild-type” value is “less than 2 fold”. In addition, in assay [11], half-maximal inhibition (IC50) required 8900 ± 500 nM and the “Change in inhibitor potency, Q488V (N-loop) vs wild-type” value is “less than 2 fold”.

In assay [1], `CNC(=O)c1cccc(Nc2nc(N)n(C(=O)c3c(F)cccc3OC)n2)c1` [compound 4, 3-((5-amino-1-(2-fluoro-6-methoxybenzoyl)-1H-1,2,4-triazol-3-yl)amino)-N-methylbenzamide] showed a concentration for half-maximal inhibition (IC50) of 230 ± 20 nM. For the same compound, the “Inhibition of steady-state ATPase activity of spastin” value in assay [1] (2 µM compound, 0.5 mM MgATP, n=2) was “potently inhibits”. In addition, the “Inhibition of steady-state ATPase activity of VPS4B” value on VPS4B (Hs-VPS4B) is reported as “does not substantially inhibit”. In addition, the “Observed ∆Tm, spastin-AAA-T692A” value in assay [3] is ~ 7.2 °C. Also, in assay [4], the “Observed ∆Tm, spastin-AAA-N527C” value was ~ 4.5 °C. For the same compound, the “Observed ∆Tm, spastin-AAA-Q488V” value in assay [5] is ~ 5.0 °C. Also, in assay [8], half-maximal inhibition (IC50) was put at 220 ± 40 nM and the “Change in inhibitor potency, T692A (sensor-II) vs wild-type” value was “did not change the potency”. Besides, the “Observed ∆Tm, spastin-AAA-WT” value in assay [9] is ~ 6.7 °C. The “Inhibition of steady-state ATPase activity of fidgetin-like 1” value in [12] is reported as “does not substantially inhibit”. Besides, in assay [10], the half-inhibitory concentration (IC50) amounted to 1110 ± 210 nM and the “Change in inhibitor potency, N527C (P-loop) vs wild-type” value is ~ 4 fold. In [11], the midpoint of inhibition, the IC50, lay at 2600 ± 150 nM and the “Change in inhibitor potency, Q488V (N-loop) vs wild-type” value is listed as ~ 11 fold. Also, the “Inhibition of steady-state ATPase activity of katanin” value at katanin (Xl-katanin) [13] is given as “does not substantially inhibit”.
